Source: ChEMBL document CHEMBL1124606, “Benzo- and pyrido-1,4-oxazepin-5-ones and -thiones: synthesis and structure-activity relationships of a new series of H1 antihistamines” (1989)

What was measured:
Cavia porcellus [1] = experiment: Histamine induced lethality, at 30-min pretreatment time when 30 mg/kg compound was administered intra peritoneally in guinea pigs; assay type: functional
[2] = biological target: Histamine H1 receptor (Cavia porcellus) (UniProt P31389); experiment: Histamine induced lethality, at 30-min pretreatment time of 3 mg/kg i.p. in guinea pigs.; assay type: functional, organism-based; set-up: dose 3 mg/kg; conditions: at 3 mg/kg
Cavia porcellus [3] = species: Cavia porcellus; experiment: Effective dose that protects guinea pigs against histamine induced lethality, at 1 hour pretreatment time; assay type: functional
In short: (§1)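 Survival at 24 h after challenge was scored as protection. Groups of 5–10 animals per treatment; ED50 was calculated by the Litchfield–Wilcoxon method or by computer probit analysis.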

Cavia porcellus [4] = experiment: Histamine induced lethality, at 60-min pretreatment time when 1 mg/kg compound was administered perorally in guinea pigs; assay type: functional; conditions: route oral
Cavia porcellus [5] = species: Cavia porcellus; experiment: Effective dose that protects guinea pigs against histamine induced lethality at 6 hours pretreatment time; assay type: functional; in short: as §1
Cavia porcellus [6] = experiment: Histamine induced lethality, at 60-min pretreatment time when 0.3 mg/kg compound was administered perorally in guinea pigs; assay type: functional; conditions: route oral
[7] = biological target: Histamine H1 receptor (Cavia porcellus) (UniProt P31389); experiment: Histamine induced lethality, at 60-min pretreatment time of 0.1 mg/kg p.o. in guinea pigs.; assay type: functional, organism-based; set-up: dose 0.1 mg/kg; conditions: at 0.1 mg/kg
Cavia porcellus [8] = experiment: Histamine induced lethality, at 60-min pretreatment time when 3 mg/kg compound was administered perorally in guinea pigs; assay type: functional; conditions: route oral
Felis catus [9] = experiment: The compound dose required to elicit marked cortical slowing and spindling, when administarted intra venously in cats; assay type: functional
In short: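 Cats given test compound iv (0.001-20 mg/kg), with spontaneous EEG inspected after each dose for cortical slowing, synchrony and spindle-type activity. The sedative dose was the one producing marked slowing and spindling (synchrony). Values are mean ± SD over the number of experiments per compound.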

Cavia porcellus [10] = experiment: Histamine induced lethality, at 60-min pretreatment time when 30 mg/kg compound was administered perorally in guinea pigs; assay type: functional; conditions: route oral
Felis catus [11] = experiment: The compound dose required for 50% block of H1 histamine activity, when administarted intra venously in cats; assay type: functional
In short: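 Cats given test compound iv (0.001-20 mg/kg), with blood pressure recorded continuously. Histamine 0.5 μg/kg iv was given to induce hypotension, before and 5, 10 and 20 min after each dose. The antihistaminic dose was the one inhibiting the histamine response by >50%. Values are mean ± SD over the number of experiments per compound.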

Sequence of Histamine H1 receptor (Cavia porcellus) (P31389 whole entry): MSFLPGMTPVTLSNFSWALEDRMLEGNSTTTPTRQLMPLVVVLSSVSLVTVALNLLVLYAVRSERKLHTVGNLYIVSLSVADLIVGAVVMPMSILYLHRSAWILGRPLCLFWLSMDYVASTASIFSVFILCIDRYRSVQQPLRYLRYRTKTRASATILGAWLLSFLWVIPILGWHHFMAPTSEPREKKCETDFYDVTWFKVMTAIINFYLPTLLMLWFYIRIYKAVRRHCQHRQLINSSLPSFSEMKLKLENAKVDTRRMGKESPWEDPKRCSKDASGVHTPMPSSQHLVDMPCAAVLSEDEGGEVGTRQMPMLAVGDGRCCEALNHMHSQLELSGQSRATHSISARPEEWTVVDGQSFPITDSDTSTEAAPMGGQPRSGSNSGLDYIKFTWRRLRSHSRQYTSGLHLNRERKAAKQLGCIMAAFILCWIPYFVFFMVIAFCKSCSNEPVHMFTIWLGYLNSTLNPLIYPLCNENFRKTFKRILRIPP

SMILES	survival at 30 mg/kg (Cavia porcellus [1]) [%]	survival at 1 mg/kg (Cavia porcellus [4]) [%]	survival at 3 mg/kg (Cavia porcellus [8]) [%]	also measured
CN(C)CCCC1CN(C)C(=S)c2cccnc2O1 (stereo not drawn)	100	–	–	Survival [2]: 33%
CN(C)CCC1(C)CN(C)C(=S)c2cccnc2O1 (stereo not drawn)	–	100	–	ED50 (Cavia porcellus [3]): 0.12 mg/kg; ED50 (Cavia porcellus [5]): 6 mg/kg; survival at 0.3 mg/kg (Cavia porcellus [6]): 67%; Survival [7]: 40%
CN1CC(CCCN)Oc2ncccc2C1=O (stereo not drawn)	100	–	–	Survival [2]: 0%
CC(CC1CN(C)C(=O)c2cccnc2O1)N(C)C (stereo not drawn)	100	–	–	Survival [2]: 0%
CN(C)CCC1CNC(=O)c2cccnc2O1 (stereo not drawn)	–	0	67	–
S=C1c2ccccc2OC(CCN2CCOCC2)CN1Cc1ccccc1 (stereo not drawn)	0	–	–	–
CN(CCC1CN(C)C(=S)c2cc(Br)cnc2O1)Cc1ccccc1 (stereo not drawn)	–	0	100	–
CN(C)CC1CN(C)C(=O)c2cccnc2O1 (stereo not drawn)	0	–	–	–
CN(C)CCC1CN(C)C(=S)c2cc(Cl)ccc2O1 (stereo not drawn)	–	33	100	Dose (Felis catus [9]): 10 mg/kg
CN1CC(CCN2CCCCC2)Oc2ncccc2C1=S (stereo not drawn)	100	–	–	Survival [2]: 0%
CN(C)CCOc1ncccc1C(=S)N(C)C	0	–	–	–
CNCCC1CN(C)C(=S)c2cc(Cl)cnc2O1 (stereo not drawn)	–	–	100	survival at 0.3 mg/kg (Cavia porcellus [6]): 0%
CN(C)CCC1CN(Cc2ccccc2)C(=S)c2cccnc2O1 (stereo not drawn)	–	0	100	–
CN(C)CCC1CN(C)C(=O)c2cc(Cl)cnc2O1 (stereo not drawn)	–	100	–	ED50 (Cavia porcellus [3]): 0.3 mg/kg; ED50 (Cavia porcellus [5]): 28 mg/kg; survival at 0.3 mg/kg (Cavia porcellus [6]): 33%
CN1CC(CCN2CCOCC2)Oc2ncccc2C1=S (stereo not drawn)	100	–	–	Survival [2]: 0%
CN(C)CCC1CN(C)C(=S)c2cc(C(F)(F)F)ccc2O1 (stereo not drawn)	–	–	33	survival at 30 mg/kg (Cavia porcellus [10]): 100%
CN(CCC1CN(C)C(=S)c2cccnc2O1)Cc1ccccc1 (stereo not drawn)	–	0	100	–
CN(C)CCC1CN(C)C(=S)c2cc([N+](=O)[O-])ccc2O1 (stereo not drawn)	–	–	67	survival at 0.3 mg/kg (Cavia porcellus [6]): 33%
CN(CCC1CN(C)C(=S)c2cc(Cl)cnc2O1)Cc1ccccc1 (stereo not drawn)	–	–	100	ED50 (Cavia porcellus [3]): 0.9 mg/kg; survival at 0.3 mg/kg (Cavia porcellus [6]): 60%
COc1ccc(CCN(C)CCC2CN(C)C(=S)c3cccnc3O2)cc1 (stereo not drawn)	–	–	33	survival at 30 mg/kg (Cavia porcellus [10]): 100%

SMILES	survival at 30 mg/kg (Cavia porcellus [1]) [%]	survival at 1 mg/kg (Cavia porcellus [4]) [%]	survival at 3 mg/kg (Cavia porcellus [8]) [%]	also measured
CN(C)CCC1CN(C)C(=O)c2c(Cl)cncc2O1 (stereo not drawn)	0	–	–	–
CN1CC(CCNC2CC2)Oc2ncccc2C1=S (stereo not drawn)	0	–	–	–
CN1CC(CCN2CCCC2)Oc2ncccc2C1=S (stereo not drawn)	–	–	80	survival at 30 mg/kg (Cavia porcellus [10]): 67%
CN(C)CCC1CN(C)C(=O)c2cccnc2O1 (stereo not drawn)	–	20	100	ED50 (Cavia porcellus [3]): 1.05 mg/kg
CN1CC(CCN2CCC2)Oc2ncccc2C1=S (stereo not drawn)	–	–	–	ED50 (Cavia porcellus [3]): 0.04 mg/kg; ED50 (Cavia porcellus [5]): 1 mg/kg; Survival [7]: 100%
CN1CC(CCN2CC=CC2)Oc2ncccc2C1=S (stereo not drawn)	–	0	100	–
CN(C)CCOC(c1ccccc1)c1ccccc1 [DIPHENHYDRAMINE]	–	33	67	Dose (Felis catus [11]): 0.75 mg/kg; ED50 (Cavia porcellus [3]): 2.8 mg/kg; Dose (Felis catus [9]): 0.6 mg/kg; ED50 (Cavia porcellus [5]): 38 mg/kg
CN(C)CCC1(C)CN(C)C(=O)c2cccnc2O1 (stereo not drawn)	–	–	67	ED50 (Cavia porcellus [3]): 0.45 mg/kg; survival at 0.3 mg/kg (Cavia porcellus [6]): 67%
CCN(C)CCC1CN(C)C(=S)c2cccnc2O1 (stereo not drawn)	–	0	60	survival at 30 mg/kg (Cavia porcellus [10]): 100%
CN(C)CCC1CN(C)C(=S)c2cc(F)ccc2O1 (stereo not drawn)	–	20	100	survival at 0.3 mg/kg (Cavia porcellus [6]): 0%
CN(C)CCCOc1ncccc1C(=S)N(C)C	0	–	–	–
O=C1c2ccccc2OC(CCN2CCOCC2)CN1Cc1ccccc1 (stereo not drawn)	0	–	–	–
CN(C)CCC1CN(C)C(=O)c2c(cncc2N(C)C)O1 (stereo not drawn)	0	–	–	–
CN(C)CCC1CN(C)C(=O)c2cnc3ccccc3c2O1 (stereo not drawn)	33	–	–	–
CN1CC(CCN(Cc2ccccc2)Cc2ccccc2)Oc2ncccc2C1=S (stereo not drawn)	0	–	–	–
CCN1CC(CCN(C)C)N(C)c2ccccc2C1=O (stereo not drawn)	0	–	–	–
CCN(CC)CCC1CN(C)C(=S)c2cccnc2O1 (stereo not drawn)	–	33	67	–
CN(C)CCC1CN(C)C(=S)c2ccncc2O1 (stereo not drawn)	–	100	–	survival at 0.3 mg/kg (Cavia porcellus [6]): 0%
CCOC(=O)N1CCC(=C2c3ccc(Cl)cc3CCc3cccnc32)CC1 [LORATADINE]	–	–	–	Dose (Felis catus [11]): 0.43 mg/kg; Dose (Felis catus [9]): 20 mg/kg
